Experimental data: publication PMC7564034 (Acta Pharmaceutica Sinica. B, 2019)
Where two headings read alike, the source gives them in different places.

Tests used:
[1] = test system: LoVo colon cancer xenograft; assay: Xenograft tumor growth, SMI combined with 5FU, 14-day treatment; assay type: in vivo, Balb/c nude mice; details: compared to vehicle treated group; SMI 10 mL/kg/day, 5FU 15 mg/kg/3 days i.p., 14 days
LoVo xenografts = assay: Xenograft tumor growth, SMI or Rd combined with 5FU, 20-day treatment; assay type: in vivo, Balb/c mice; details: compared to vehicle + saline; SMI 10 mL/kg/day, Rd 5 mg/kg/day, 5FU 15 mg/kg/3 days i.p., 20 days
Method in brief: (§1)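 LoVo-xenograft mice with all tumors above 50 mm3 were dosed i.p. for 20 days: 10 mL/kg/day, 5 mg/kg/day, and/or 5FU 15 mg/kg every 3 days. Body weight and tumor axes were recorded daily; tumor volume = 1/2 × a × b². Tumors were resected after treatment. Weight change was read after 17 days; mean ± SEM.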

[2] = Mice body weight in the 5FU combination study; assay type: in vivo, Balb/c mice harboring LoVo xenografts; details: 5FU 15 mg/kg/3 days i.p.; 17-day treatment
Method in brief: as §1

[3] = assay type: in vivo, mice harboring xenograft tumors; details: after intraperitoneal injection of Rb1, Rc, or Rd; data not shown
[4] = assay type: in vivo, Balb/c nude mice harboring LoVo xenografts; details: for Cmax / Tmax: Balb/c nude, mouse, plasma, ip; for AUC0–∞ in plasma relative to those of Re, Rg1, Rg3 and Ro: after single or multiple SMI administration
Method in brief: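 Male LoVo-xenograft nude mice (6 weeks old) received 10 mL/kg i.p., either once or daily for 8 days. Blood (~0.1 mL) was drawn from the oculi chorioideae vein into heparin tubes between 5 min and 96 h after the last dose, 5 mice per time point. Plasma was spun at 8000 rpm for 5 min and extracted with methanol. AUC0–∞ and the multiple/single ratio were derived.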

[5] = assay type: in vivo, Balb/c nude mice harboring LoVo xenografts; details: 8-day vs single SMI 10 mL/kg/day i.p.
[6] = Constituent ratio of ginsenosides in SMI, plasma, tumor and endothelial cells; assay type: in vivo, Balb/c nude mice harboring LoVo xenografts; details: 20 min after 15-day SMI treatment
Method in brief: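 Tissues were sampled 20 min after the last dose of a 15-day i.p. course. Tumors were digested 1 h in DMEM with collagenase I (2 mg/mL) and DNase I (0.1 mg/mL), then strained through 40 μm mesh. CD31+ cells were enriched with PE anti-mouse CD31 and anti-PE magnetic particles, with purity checked by CD45/viability flow cytometry; n = 3. Each ratio = concentration of the constituent / summed eight ginsenosides.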

VEGF = assay: ELISA of VEGF secretion in tumors; assay type: in vivo, Balb/c mice harboring LoVo xenografts; details: 15 days i.p.; SMI, Rd-H 5 mg/kg, Rb1, Rg1; vs vehicle
Method in brief: (§2)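 Mice received test compound i.p. for 15 days. Tumors were harvested 20 min after the final dose and homogenized in RIPA buffer. VEGF and FGF were quantified by ELISA kit and normalized to protein content measured by BCA assay. Compared with vehicle.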

FGF = assay: ELISA of FGF secretion in tumors; assay type: in vivo, Balb/c mice harboring LoVo xenografts; details: 15 days i.p.; SMI, Rd-H 5 mg/kg, Rb1, Rg1; vs vehicle
Method in brief: as §2

Compound	Suppression of tumor growth [1] [%]	Suppression of tumor growth (LoVo xenografts) [%]	Suppression of the increase of mice body weight [2] [%]	Detection in plasma or tumor tissues [3]	Cmax ([4]; 10 mL/kg) [ng/mL]	Tmax ([4]; 10 mL/kg) [h]	Cmax ([4]; 10 mL/kg/day) [ng/mL]	Tmax ([4]; 10 mL/kg/day) [h]	AUC0–∞ in plasma relative to those of Re, Rg1, Rg3 and Ro [4]	AUC0–∞ ratio Multiple/Single in tumors [5]	Constituent ratio in TECs [6] [%]	Constituent ratio in plasma [6] [%]	Constituent ratio in tumor tissues [6] [%]	Reduction of the secretion of VEGF in tumors (VEGF) [%]	Suppression of the secretion of FGF in tumors (FGF) [%]
O=c1[nH]cc(F)c(=O)[nH]1 [5FU, 5-fluorouracil]	49.0	17	65												
CC(C)=CCC[C@](C)(O[C@@H]1O[C@H](CO)[C@@H](O)[C@H](O)[C@H]1O)[C@H]1CC[C@]2(C)[C@@H]1[C@H](O)C[C@@H]1[C@@]3(C)CC[C@H](O)C(C)(C)[C@@H]3CC[C@]12C [CK, compound K]				neither Rg3 nor CK could be detected											
CC(C)=CCC[C@](C)(O[C@@H]1O[C@H](CO[C@@H]2O[C@H](CO)[C@@H](O)[C@H](O)[C@H]2O)[C@@H](O)[C@H](O)[C@H]1O)[C@H]1CC[C@]2(C)[C@@H]1[C@H](O)C[C@@H]1[C@@]3(C)CC[C@H](O[C@@H]4O[C@H](CO)[C@@H](O)[C@H](O)[C@H]4O[C@@H]4O[C@H](CO)[C@@H](O)[C@H](O)[C@H]4O)C(C)(C)[C@@H]3CC[C@]12C [Rb1, ginsenoside Rb1]					20600	1	49400	2	more than 20 times	1.64	14.9	34.5	21.9	15	99
CC(C)=CCC[C@](C)(O[C@@H]1O[C@H](CO[C@@H]2O[C@@H](CO)[C@H](O)[C@H]2O)[C@@H](O)[C@H](O)[C@H]1O)[C@H]1CC[C@]2(C)[C@@H]1[C@H](O)C[C@@H]1[C@@]3(C)CC[C@H](O[C@@H]4O[C@H](CO)[C@@H](O)[C@H](O)[C@H]4O[C@@H]4O[C@H](CO)[C@@H](O)[C@H](O)[C@H]4O)C(C)(C)[C@@H]3CC[C@]12C [Rc]					7800	4	16900	2	more than 20 times	5.67					
